M18AAP inhibitor: blocks P. falciparum M18 aspartyl aminopeptidase | actives 1.2% (n = 290,000) | recombinant PfM18AAP, H-Glu-NHMec fluorogenic cleavage | inhibition, % at 7.35 µM | AID 1822;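 active = inhibition above the campaign mean inhibition over all tested compounds plus 3 SD, cut at about 28% in these data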
ZTA DNA inh: ZTA (EBV) inhibition in EBNA-1 counter-screen. ZTA-DNA binding, fluorescence polarization. inhibition, % at 11 µM. actives 0.15% (n = 320,000). AID 2234; in the data active = inhibition above about 33%
Target sequence (P03206 whole entry, looked up): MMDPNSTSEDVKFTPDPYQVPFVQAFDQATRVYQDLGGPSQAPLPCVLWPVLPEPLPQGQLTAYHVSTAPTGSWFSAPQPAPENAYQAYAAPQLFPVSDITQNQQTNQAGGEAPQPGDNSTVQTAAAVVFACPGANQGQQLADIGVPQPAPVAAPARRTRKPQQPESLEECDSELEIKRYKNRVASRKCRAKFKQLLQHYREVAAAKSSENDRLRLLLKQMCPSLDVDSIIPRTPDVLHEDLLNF
Apaf-1 inh: inhibitors of human Apaf-1 apoptosome | O14727 | reconstituted apoptosome caspase-3 activity, DEVD-Rh110 fluorescence | inhibition, % at 20 µM | actives 0.71% (n = 330,000) | AID 489030; active = inhibition of at least 40% at 20 µM
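Material: cell-free apoptosome with Apaf-1, procaspase-3 and caspase-9; Buffer or medium: Hepes pH 7.5 with detergent and BSA; Reagent: cytochrome c trigger plus (Z-DEVD)2-Rh110 caspase-3 substrate; Times: compound with Apaf-1, dATP, procaspase-3 30 min, then 50 min reaction, room temperature; Technique: Rh110 fluorescence intensity.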
UBC13 polyUb: inhibitors of human UBC13 polyubiquitin chain formation; actives 0.47% (n = 330,000); inhibition, % at 20 µM; AID 485273; P61088; TR-FRET; in the data active = inhibition above about 45%, passing the limit was not always enough; inconclusive = no clear call, values can overlap the other calls
Target sequence (P61088 whole entry, looked up): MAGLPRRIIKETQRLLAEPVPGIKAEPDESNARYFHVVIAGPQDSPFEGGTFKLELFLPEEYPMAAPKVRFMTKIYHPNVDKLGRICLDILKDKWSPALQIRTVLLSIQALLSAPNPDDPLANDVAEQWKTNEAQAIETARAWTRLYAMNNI
EBNA-1 inhibitor: blocks EBNA-1 binding to DNA; EBNA-1 DNA binding, fluorescence polarization; inhibition, % at 14.8 µM; actives 0.34% (n = 300,000); AID 1950; in the data active = inhibition above about 28%
PfGluPho inh: PfG6PD (Plasmodium falciparum) enzyme inhibition. PfGluPho enzyme, NADPH resazurin-diaphorase fluorescence. inhibition, % at 20 µM. actives 0.78% (n = 350,000). AID 504690;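 active = inhibition reaching at least a set limit at 20 µM in the primary screen, cut at about 59% in these data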
PfGluPho conf: PfG6PD inhibition, single-dose confirmed. shares compounds with PfGluPho inh. recombinant PfGluPho, NADPH-diaphorase-resazurin fluorescence. inhibition, % at 20 µM. actives 34% (n = 2,400). AID 504753;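 active = inhibition of at least 50% at 20 µM in any single replicate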
Diaphorase 10uM: diaphorase inhibition or oxidation at 10 uM NADPH; shares compounds with PfGluPho inh; diaphorase-coupled resazurin reduction, fluorescence, NADPH 10 uM; inhibition, % at 20 µM; AID 504862; actives 39% (n = 820);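 active = average inhibition reaching 50% or more with the compound at 20 µM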;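 note: resorufin red fluorescence formed as diaphorase reduces resazurin using NADPH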
Diaphorase 30uM: inhibits diaphorase or oxidizes, flagging false PfG6PD hits. shares compounds with PfGluPho inh. Diaphorase/resazurin coupled assay, resorufin fluorescence, 30 uM NADPH. actives 29% (n = 820). inhibition, % at 20 µM;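 active = inhibition averaging 50% or more, tested at 20 µM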
Hits are given with their value; 0 = inactive; ? = inconclusive; - = no result shown. Sampled rows, rich in hits. Any-hit rate of the full collection: about 2.9%.

SMILES | M18AAP inhibitor | ZTA DNA inh | Apaf-1 inh | UBC13 polyUb | EBNA-1 inhibitor | PfGluPho inh | PfGluPho conf | others
C[C@H](NC(N)=O)C(=O)Nc1ccc(N2CCOCC2)c(S(=O)(=O)Nc2ccc(Cl)cc2)c1 | - | 0 | 0 | 0 | - | 76.2 | 58.5 | Diaphorase 10uM=0;Diaphorase 30uM=0
COc1ccc(OC)c(C2CC(=O)NC(SC)=C2C#N)c1 (stereo unspecified) | 0 | 0 | 0 | 0 | 0 | 0 | -
COc1cc(NC(C)CCc2ccccc2)cc(OC)c1OC (stereo unspecified) | 0 | 0 | 0 | 0 | 0 | 77 | 79 | Diaphorase 10uM=0;Diaphorase 30uM=0
Fc1ccc(-c2nc3ccc(Cl)cn3c2Cc2ccccc2)cc1 | - | - | - | - | - | 81 | 0
Cc1ccc(N2C(=O)[C@@H]3[C@H](C2=O)C2c4ccccc4C=CN2[C@@H]3C(=O)c2ccco2)cc1 (stereo partly specified) | 0 | - | - | - | - | 0 | -
COc1ccc(CCC(=O)Nc2cc(Cl)ccc2OC)cc1 | 0 | 0 | 0 | 0 | 0 | 0 | -
CCOC(=O)c1c(CSC(=N)N)n(-c2ccc(Br)cc2)c2cc(Br)c(OC(C)=O)cc12 | 0 | - | - | - | - | 0 | -
CCOc1ccc(C2NCCc3cc(OC)c(OC)cc32)cc1OC (stereo unspecified) | 0 | 0 | 0 | 0 | 0 | 0 | -
CCOC(=O)C(C)Sc1nc(-c2cccs2)ccc1C#N (stereo unspecified) | 0 | 0 | 0 | 0 | 0 | 78.4 | 0
O=C(COC(=O)c1ccc(Cl)c(S(=O)(=O)N2CCCCCC2)c1)NCc1ccccc1 | - | - | - | - | - | 0 | -
COc1ccc(CCCC(=O)NCC(=O)N/N=C/c2cc(Cl)ccc2OC)cc1 | 0 | - | 0 | 0 | - | 83 | 55 | Diaphorase 10uM=59;Diaphorase 30uM=53
CC(C)CC(NC(=O)C1CCC(=O)N1C(=O)OCc1ccccc1)C(=O)NC(Cc1ccccc1)C(N)=O (stereo unspecified) | 0 | 0 | 0 | 0 | 0 | 0 | -
COc1ccc(NC(=O)NNC(=O)c2ccc(-c3ccccc3)cc2)c(OC)c1 | 0 | - | 0 | 0 | - | 0 | -
O=C1/C(=C/c2ccccc2O)SC(=S)N1Cc1cccnc1 | 0 | 0 | 0 | 0 | 0 | 62 | 0
CCNc1nc(NC(C)C)nc(NS(=O)(=O)c2ccc(Cl)cc2)n1 | 0 | 0 | 0 | 0 | 0 | 82.7 | 55.1 | Diaphorase 10uM=62.7;Diaphorase 30uM=0
NC(=O)c1cc(S(=O)(=O)NCc2cccc(Br)c2)cs1 | 0 | 0 | 0 | 0 | 0 | 0 | -
CC(=O)c1cccc(NC(=O)c2ccc(N(C)S(=O)(=O)c3ccc(C)cc3)cc2)c1 | 0 | 0 | 0 | 0 | 0 | 63 | 0
Fc1ccccc1-c1nc(NCc2ccco2)c2ccccc2n1 | 0 | 0 | 0 | 0 | 0 | 0 | -
COCc1ccc(-c2c(-c3cc(OC)cc(OC)c3)oc(=O)c3cc(OC)c(OC)cc23)cc1 | - | 0 | 0 | 0 | - | 0 | -
O=C(Nc1nnc(S(=O)(=O)N2CCCCCC2)s1)c1ccc(Br)cc1 | 0 | 0 | 0 | 0 | 0 | 72.5 | 0
N=C1N(c2ccccc2)C(=S)C(=Nc2ccccc2)N1c1ccccc1 | - | - | - | - | - | 65 | 0
O=C1CC(=O)N(CCNc2ncc(C(F)(F)F)cc2Cl)C(=O)N1 | 0 | 0 | 0 | 0 | 0 | 0 | -
c1ccc(Cc2nn3c(COc4ccccc4)nnc3s2)cc1 | 0 | 0 | 0 | 0 | 0 | 63 | 0
COc1ccccc1N1CSC2=C(C#N)C(c3ccc(SC)cc3)CC(=O)N2C1 (stereo unspecified) | 30 | 0 | 0 | 0 | 0 | 67 | 52 | Diaphorase 10uM=0;Diaphorase 30uM=0
O=C(c1ccc(-c2ccccc2Cl)o1)N1CCC1 | - | - | 0 | 0 | - | 0 | -
CC1(OC(=O)CCc2ccccc2)C(=O)C=C2C=C(c3ccc(C#N)cc3)N(C3CCCC3)C=C2C1=O (stereo unspecified) | - | 0 | 0 | 0 | 0 | 60.8 | 0
c1cc2c3c(cccc3c1)-c1cnccc1-2 | - | - | - | - | - | 64.5 | 0
COc1cccc(C(=O)Nc2nnc(S(=O)(=O)N3CCCC3)s2)c1 | 0 | 0 | 0 | 0 | 0 | 93.5 | 70.8 | Diaphorase 10uM=57.7;Diaphorase 30uM=51.1
O=C(Nc1nnc(S(=O)(=O)N2CCCCC2)s1)c1ccc(Cl)cc1 | 0 | 0 | 0 | 0 | 0 | 105.9 | 44.1 | Diaphorase 10uM=59.3;Diaphorase 30uM=0
COc1ccc(Cl)cc1S(=O)(=O)N1CCN(C(=O)c2n[nH]c(=O)c3ccccc23)CC1 | - | - | 0 | 0 | - | 0 | -

Bioassay records: PubChem, several laboratories
